Measured values: ChEMBL document CHEMBL4052823, “Extra Sugar on Vancomycin: New Analogues for Combating Multidrug-Resistant Staphylococcus aureus and Vancomycin-Resistant Enterococci” (J Med Chem, 2018)
Values after ≈ are worked out from the molar mass of the structure shown.

Legend:
Enterococcus faecium [1] = assay: Antibacterial activity against glycopeptide-resistant Enterococcus faecium Efm-HS-0649 vanA after 24 hrs by broth microdilution method; assay type: functional; conditions: Efm-HS-0649, 24 h
Method in brief: (§1)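 Broth microdilution in cation-adjusted Mueller-Hinton II broth. DMSO stocks were diluted in broth and twofold serially from 128 to 0.0625 μg/mL or lower. Each well was inoculated with ~10^5 CFU of exponential-phase bacteria and incubated at 37 °C for 24 h. MIC was the lowest concentration giving complete growth inhibition, read per CLSI. Growth controls contained broth plus DMSO.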

Enterococcus faecium [2] = assay: Antibacterial activity against glycopeptide-resistant Enterococcus faecium Efm-HS-06188 vanA after 24 hrs by broth microdilution method; assay type: functional; conditions: Efm-HS-06188, 24 h; method in brief: as §1
Staphylococcus aureus [3] = assay: Potency index, ratio of telavancin MIC90 to test compound MIC90 for vancomycin/methicillin-susceptible Staphylococcus aureus Newman […]; assay type: functional
Enterococcus faecium [4] = assay: Antibacterial activity against glycopeptide-resistant Enterococcus faecium Efm-HS-08257 vanM after 24 hrs by broth microdilution method; assay type: functional; conditions: Efm-HS-08257, 24 h; method in brief: as §1
Enterococcus faecium [5] = assay: Antibacterial activity against glycopeptide-resistant Enterococcus faecium Efm-HS-0847 vanM after 24 hrs by broth microdilution method; assay type: functional; conditions: Efm-HS-0847, 24 h; method in brief: as §1
Enterococcus faecium [6] = assay: Antibacterial activity against glycopeptide-resistant Enterococcus faecium Efm-HS-vb01 vanB after 24 hrs by broth microdilution method; assay type: functional; conditions: Efm-HS-vb01, 24 h; method in brief: as §1
Staphylococcus aureus [7] = assay: Antibacterial activity against healthcare-associated methicillin-resistant/vancomycin-intermediate Staphylococcus aureus Mu50 after 24 hrs by broth microdilution method; assay type: functional; conditions: Mu50, 24 h; method in brief: as §1
Staphylococcus aureus [8] = assay: Antibacterial activity against vancomycin/methicillin-susceptible Staphylococcus aureus Newman […] after 24 hrs by broth microdilution method; assay type: functional
Method in brief: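 Broth microdilution in cation-adjusted Mueller-Hinton II broth. […] Each well received ~10^5 CFU of exponential-phase bacteria and was incubated at 37 °C for 24 h. MIC was taken as the lowest concentration giving complete growth inhibition, interpreted per CLSI.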

[9] = AUC (infinity) in CD1 mouse at 5 mg/kg, iv; assay type: ADME, organism-based; set-up: dose 5 mg/kg, route intravenous, time infinity; conditions: in vivo
Method in brief: (§2)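 Fasted male CD-1 mice (18−22 g), 5 mg/kg single dose into the tail vein, 6 per group. Blood sampled at 0.25, 0.75, 2, 4, 8 and 24 h and analysed by UPLC-MS/MS. T1/2, AUClast, AUCINF_obs, CL_obs, MRTINF_obs and VSS_obs were calculated for each animal from its time−concentration curve.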

[10] = Clearance in CD1 mouse at 5 mg/kg, iv; assay type: ADME, organism-based; conditions: in vivo; method in brief: as §2
[11] = AUClast in CD1 mouse at 5 mg/kg, iv; assay type: ADME, organism-based; set-up: dose 5 mg/kg, route intravenous, time 0 - last; conditions: in vivo; method in brief: as §2
Blood = assay: Drug uptake in CD1 mouse blood at 5 mg/kg, iv; assay type: ADME, organism-based; conditions: in vivo; method in brief: as §2
[12] = Volume of distribution at steady state in CD1 mouse at 5 mg/kg, iv; assay type: ADME, organism-based; conditions: in vivo, read-out: Vdss
Method in brief: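 Fasted male CD-1 mice (18−22 g), 5 mg/kg single dose into the tail vein, 6 per group. T1/2, AUClast, AUCINF_obs, CL_obs, MRTINF_obs and VSS_obs were calculated for each animal from its time−concentration curve.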

[13] = MRT (infinity) in CD1 mouse at 5 mg/kg, iv; assay type: ADME, organism-based; conditions: in vivo; method in brief: as §2
[14] = Half life in CD1 mouse at 5 mg/kg, iv; assay type: ADME, organism-based; conditions: in vivo; method in brief: as §2

Row | SMILES | MIC (Enterococcus faecium [1]) | MIC (Enterococcus faecium [2]) | Ratio (Staphylococcus aureus [3]) | MIC (Enterococcus faecium [4]) | MIC (Enterococcus faecium [5]) | MIC (Enterococcus faecium [6]) | MIC90 (Staphylococcus aureus [7]) | MIC90 (Staphylococcus aureus [8]) | AUC(0-inf) [9] | clearance [10] | AUC(0-t) [11] | Drug uptake (Blood) | Vd [12] | MRT inf [13] | half-life [14]
1 | CCCCCCCCCCN[C@@]1(C)C[C@H](O[C@H]2[C@H](Oc3c4cc5cc3Oc3ccc(cc3Cl)[C@@H](O)[C@@H](NC(=O)[C@@H](CC(C)C)NC)C(=O)N[C@@H](CC(N)=O)C(=O)N[C@H]5C(=O)N[C@H]3C(=O)N[C@H](C(=O)N[C@H](C(=O)O)c5cc(O)c(CN[C@H]6C(O)O[C@H](CO)[C@H](O)[C@@H]6O)c(O)c5-c5cc3ccc5O)[C@H](O)c3ccc(c(Cl)c3)O4)O[C@H](CO)[C@@H](O)[C@@H]2O)O[C@@H](C)[C@H]1O (stereo partly drawn) | 8 µg/mL (≈ 4.49 µM) | 8 µg/mL (≈ 4.49 µM) | 8 - 16 | 16 µg/mL (≈ 8.99 µM) | 32 µg/mL (≈ 18 µM) | 0.5 µg/mL (≈ 0.281 µM) | 0.25 µg/mL (≈ 0.14 µM) | 0.03 µg/mL (≈ 0.0168 µM) |  |  |  |  |  |  | 
2 | CCCCCCCCCCNCCN[C@@]1(C)C[C@H](O[C@H]2[C@H](Oc3c4cc5cc3Oc3ccc(cc3Cl)[C@@H](O)[C@@H](NC(=O)[C@@H](CC(C)C)NC)C(=O)N[C@@H](CC(N)=O)C(=O)N[C@H]5C(=O)N[C@H]3C(=O)N[C@H](C(=O)N[C@H](C(=O)O)c5cc(O)c(CNCCO)c(O)c5-c5cc3ccc5O)[C@H](O)c3ccc(c(Cl)c3)O4)O[C@H](CO)[C@@H](O)[C@@H]2O)O[C@@H](C)[C@H]1O | 16 µg/mL (≈ 9.38 µM) | 16 µg/mL (≈ 9.38 µM) |  | 1 µg/mL (≈ 0.586 µM) | 8 µg/mL (≈ 4.69 µM) | 4 µg/mL (≈ 2.35 µM) | 4 µg/mL (≈ 2.35 µM) | 1 µg/mL (≈ 0.586 µM) |  |  |  |  |  |  | 
3 | CCCCCCCCCCNCCN[C@@]1(C)C[C@H](O[C@H]2[C@H](Oc3c4cc5cc3Oc3ccc(cc3Cl)[C@@H](O)[C@@H](NC(=O)[C@@H](CC(C)C)NC)C(=O)N[C@@H](CC(N)=O)C(=O)N[C@H]5C(=O)N[C@H]3C(=O)N[C@H](C(=O)N[C@H](C(=O)O)c5cc(O)c(CN[C@H]6C(O)O[C@H](CO)[C@H](O)[C@@H]6O)c(O)c5-c5cc3ccc5O)[C@H](O)c3ccc(c(Cl)c3)O4)O[C@H](CO)[C@@H](O)[C@@H]2O)O[C@@H](C)[C@H]1O (stereo partly drawn) | 16 µg/mL (≈ 8.77 µM) | 8 µg/mL (≈ 4.39 µM) |  | 8 µg/mL (≈ 4.39 µM) | 8 µg/mL (≈ 4.39 µM) | 1 µg/mL (≈ 0.548 µM) | 0.5 µg/mL (≈ 0.274 µM) | 0.12 µg/mL (≈ 0.0658 µM) |  |  |  |  |  |  | 
4 | CN[C@H](CC(C)C)C(=O)N[C@H]1C(=O)N[C@@H](CC(N)=O)C(=O)N[C@H]2C(=O)N[C@H]3C(=O)N[C@H](C(=O)N[C@H](C(=O)NCCCN(C)C)c4cc(O)c(CNCCO[C@H]5O[C@H](CO)[C@@H](O)[C@H](O)[C@@H]5O)c(O)c4-c4cc3ccc4O)[C@H](O)c3ccc(c(Cl)c3)Oc3cc2cc(c3O[C@@H]2O[C@H](CO)[C@@H](O)[C@H](O)[C@H]2O[C@H]2C[C@](C)(NCc3ccc(-c4ccc(Cl)cc4)cc3)[C@H](O)[C@H](C)O2)Oc2ccc(cc2Cl)[C@H]1O | 0.5 µg/mL (≈ 0.254 µM) | 1 µg/mL (≈ 0.508 µM) |  | 0.5 µg/mL (≈ 0.254 µM) | 2 µg/mL (≈ 1.02 µM) | 4 µg/mL (≈ 2.03 µM) | 4 µg/mL (≈ 2.03 µM) | 2 µg/mL (≈ 1.02 µM) |  |  |  |  |  |  | 
5 | CCCCCCCCCCNCCN[C@@]1(C)C[C@H](O[C@H]2[C@H](Oc3c4cc5cc3Oc3ccc(cc3Cl)[C@@H](O)[C@@H](NC(=O)[C@@H](CC(C)C)NC)C(=O)N[C@@H](CC(N)=O)C(=O)N[C@H]5C(=O)N[C@H]3C(=O)N[C@H](C(=O)N[C@H](C(=O)O)c5cc(O)c(CNCCCNC(=O)[C@H](O)[C@@H](O)[C@H](O)[C@H](O)CO)c(O)c5-c5cc3ccc5O)[C@H](O)c3ccc(c(Cl)c3)O4)O[C@H](CO)[C@@H](O)[C@@H]2O)O[C@@H](C)[C@H]1O | 2 µg/mL (≈ 1.05 µM) | 4 µg/mL (≈ 2.11 µM) |  | 0.12 µg/mL (≈ 0.0633 µM) | 2 µg/mL (≈ 1.05 µM) | 2 µg/mL (≈ 1.05 µM) | 1 µg/mL (≈ 0.527 µM) | 0.5 µg/mL (≈ 0.264 µM) |  |  |  |  |  |  | 
6 | CN[C@H](CC(C)C)C(=O)N[C@H]1C(=O)N[C@@H](CC(N)=O)C(=O)N[C@H]2C(=O)N[C@H]3C(=O)N[C@H](C(=O)N[C@H](C(=O)O)c4cc(O)cc(O)c4-c4cc3ccc4O)[C@H](O)c3ccc(c(Cl)c3)Oc3cc2cc(c3O[C@@H]2O[C@H](CO)[C@@H](O)[C@H](O)[C@H]2O[C@H]2C[C@](C)(NCc3ccc(-c4ccc(C(F)(F)F)cc4)cc3)[C@H](O)[C@H](C)O2)Oc2ccc(cc2Cl)[C@H]1O |  |  |  |  |  |  |  |  | 67500 ng·h/mL | 1.24 mL/min/kg | 64200 ng·h/mL | > 1 µg/mL | 0.509 L/kg | 6.83 h | 6.04 h
